Measurements pooled from the literature.
Cell line: SN12C
Read-out: cell growth or viability

SMILES	assay	setting	measurement	value
CC[C@@]1(O)C(=O)OCc2c1cc1n(c2=O)Cc2cc3ccccc3nc2-1	SRB	–	GI50	20 nM
COc1cc(-c2ccc(-c3ccc(C(=N)N)nc3)s2)cc(OC)c1OC	–	–	GI50	2050 nM
COc1ccc(C(=O)/C=C/c2cccc(Br)c2)cc1S(N)(=O)=O	SRB	10 µM	inhibition	179%
Cc1cc(C)n(C(=S)[S][Au][PH](CCCCCC[PH]([Au][S]C(=S)n2nc(C)cc2C)(c2ccccc2)c2ccccc2)(c2ccccc2)c2ccccc2)n1	–	–	GI50	479 nM
COc1ccc(-c2ccc(-c3ccc(C(=N)N)nc3)s2)cc1Cl	–	–	GI50	1790 nM
COc1ccc(C(=O)/C=C/c2ccc(Cl)c(Cl)c2)cc1S(N)(=O)=O	SRB	48 h	GI50	1400 nM
S=C([S][Au-][P+](CCCCCC[P+]([Au-][S]C(=S)n1cccn1)(c1ccccc1)c1ccccc1)(c1ccccc1)c1ccccc1)n1cccn1	–	–	GI50	1950 nM
COc1cccc(Oc2ccccc2NC(=O)CNC(=O)c2cccc3ccccc23)c1	SRB	48 h	GI50	1450 nM
